Experimental findings from ChEMBL document CHEMBL3351726 (J Med Chem, 2014) are described below.

A short description of series [1]: Retention time of the compound measured over 30 mins at flow rate of 1 mL/min by HPLC. It is filed as physicochemical. To be noted: 0.5 h. A digest of the protocol: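 Reversed-phase analytical HPLC or LC−MS on a SymmetryShield RP18 column (5 μm, 4.6 × 150 mm). Gradient 10−60% B over 30 min at 1 mL/min; A = 0.1% TFA in water, B = 0.1% TFA in acetonitrile.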
The test system of a further series is HEK293. Nature of the series: Selectivity ratio of IC50 for rat Nav1.2 expressed in HEK-293 cells to IC50 for human Nav1.7 expressed in HEK-293 cells. It is filed as cell-based.
Series [2] addresses Sodium channel protein type 9 subunit alpha (Homo sapiens, UniProt Q15858). Nature of the series: Inhibition of human Nav1.7 expressed in HEK-293 cells assessed as time for channel-mediated current inhibition at 2 nM by time-course experiment. As to conditions: HEK293. Format: cell-based. The gist of the method: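 HEK-293 cells on poly-D-lysine-coated dishes in DMEM at 37 °C, 5% CO2; recorded 12−48 h after plating. Whole-cell voltage-clamp sodium currents under continuous perfusion with extracellular solution. Compounds applied via a gravity-driven superfusion pipette array with its outlet about 100 μm from the cell.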

Series [3] can be described thus: Retention time of the compound measured over 15 mins at flow rate of 1 mL/min by HPLC.

Molecules are shown by their SMILES.

Chain of Sodium channel protein type 9 subunit alpha (Q15858 whole entry, looked up, the tested form may be a part): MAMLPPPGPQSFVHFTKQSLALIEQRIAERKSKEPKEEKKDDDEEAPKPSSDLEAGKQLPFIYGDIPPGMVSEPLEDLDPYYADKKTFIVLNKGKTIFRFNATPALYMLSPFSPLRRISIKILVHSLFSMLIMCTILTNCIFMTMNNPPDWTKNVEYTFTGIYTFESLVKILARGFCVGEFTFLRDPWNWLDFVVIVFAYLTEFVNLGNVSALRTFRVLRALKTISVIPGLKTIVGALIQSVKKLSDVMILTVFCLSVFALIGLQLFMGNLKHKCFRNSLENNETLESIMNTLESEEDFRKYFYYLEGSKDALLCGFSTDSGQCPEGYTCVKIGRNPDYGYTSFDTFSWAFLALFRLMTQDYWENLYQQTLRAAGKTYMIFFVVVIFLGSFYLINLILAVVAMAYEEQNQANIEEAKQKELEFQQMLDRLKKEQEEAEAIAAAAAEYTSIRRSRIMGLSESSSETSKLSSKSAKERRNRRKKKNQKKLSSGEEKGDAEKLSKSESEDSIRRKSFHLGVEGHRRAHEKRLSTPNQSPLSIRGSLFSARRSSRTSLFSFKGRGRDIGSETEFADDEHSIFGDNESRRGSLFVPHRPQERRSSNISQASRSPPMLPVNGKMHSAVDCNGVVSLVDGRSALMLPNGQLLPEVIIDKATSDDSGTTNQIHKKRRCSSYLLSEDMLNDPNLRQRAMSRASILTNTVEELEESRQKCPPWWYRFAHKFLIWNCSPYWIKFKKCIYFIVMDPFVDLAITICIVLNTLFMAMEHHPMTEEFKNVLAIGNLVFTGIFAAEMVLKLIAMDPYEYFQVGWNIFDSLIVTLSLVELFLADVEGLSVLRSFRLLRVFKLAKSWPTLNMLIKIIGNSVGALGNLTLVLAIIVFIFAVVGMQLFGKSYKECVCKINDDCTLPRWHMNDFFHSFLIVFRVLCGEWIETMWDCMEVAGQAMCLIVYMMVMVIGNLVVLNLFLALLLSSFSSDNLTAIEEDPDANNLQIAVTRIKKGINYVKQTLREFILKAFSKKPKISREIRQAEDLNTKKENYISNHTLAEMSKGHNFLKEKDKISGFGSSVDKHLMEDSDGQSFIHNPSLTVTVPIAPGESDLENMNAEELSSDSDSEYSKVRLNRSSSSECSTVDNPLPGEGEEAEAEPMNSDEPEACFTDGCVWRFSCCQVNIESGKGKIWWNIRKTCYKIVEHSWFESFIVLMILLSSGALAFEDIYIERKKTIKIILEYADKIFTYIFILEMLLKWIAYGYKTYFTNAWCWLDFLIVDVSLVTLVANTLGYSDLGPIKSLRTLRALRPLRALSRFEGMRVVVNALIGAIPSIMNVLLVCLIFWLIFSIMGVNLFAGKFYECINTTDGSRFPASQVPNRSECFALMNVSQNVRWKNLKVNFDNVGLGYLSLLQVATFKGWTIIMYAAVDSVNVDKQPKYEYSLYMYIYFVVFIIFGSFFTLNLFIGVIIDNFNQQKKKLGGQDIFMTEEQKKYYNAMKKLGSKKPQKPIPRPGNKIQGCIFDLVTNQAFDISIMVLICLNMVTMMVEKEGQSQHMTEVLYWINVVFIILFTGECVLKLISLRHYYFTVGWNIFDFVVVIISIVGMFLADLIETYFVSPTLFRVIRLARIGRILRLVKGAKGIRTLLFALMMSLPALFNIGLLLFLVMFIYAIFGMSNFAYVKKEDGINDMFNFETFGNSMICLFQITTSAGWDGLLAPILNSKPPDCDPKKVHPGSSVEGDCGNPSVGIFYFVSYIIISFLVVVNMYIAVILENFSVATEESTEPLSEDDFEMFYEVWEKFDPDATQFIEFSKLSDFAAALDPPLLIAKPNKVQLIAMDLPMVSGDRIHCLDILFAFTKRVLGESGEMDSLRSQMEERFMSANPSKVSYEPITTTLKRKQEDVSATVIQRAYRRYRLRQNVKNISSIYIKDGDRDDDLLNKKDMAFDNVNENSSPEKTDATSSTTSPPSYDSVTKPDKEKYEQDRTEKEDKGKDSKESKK

For `CSCC[C@@H]1NC(=O)CNC(=O)[C@H](CCC(=O)O)NC(=O)[C@@H]2CSSC[C@H](NC(=O)[C@@H](N)Cc3ccc(O)cc3)C(=O)N[C@@H](CCC(N)=O)C(=O)N[C@@H](CCCCN)C(=O)N[C@@H](Cc3c[nH]c4ccccc34)C(=O)N[C@@H](CCSC)C(=O)N[C@@H](Cc3c[nH]c4ccccc34)C(=O)N[C@@H]([C@@H](C)O)C(=O)N[C@H]3CSSC[C@H](NC(=O)[C@H](C(C)C)NC1=O)C(=O)N[C@@H](CCCNC(=N)N)C(=O)N[C@@H](CC(C)C)C(=O)N[C@@H](Cc1c[nH]c4ccccc14)C(=O)N[C@H](C(=O)N[C@@H](CCCCN)C(=O)N[C@@H](CCCCN)C(=O)N[C@@H](CCCCN)C(=O)N[C@@H](CC(C)C)C(=O)N[C@@H](Cc1c[nH]c4ccccc14)C(=O)O)CSSC[C@H](NC(=O)[C@H](CCCCN)NC(=O)[C@H](CCCNC(=N)N)NC(=O)[C@H](C)NC(=O)[C@H](CO)NC(=O)[C@H](CC(=O)O)NC3=O)C(=O)N2`, the values for the Retention_time in series [1] and in series [3] were 14.54 min and 9.29 min, respectively. The Ratio IC50 in the series with HEK293 is 40. Also, the TIME in series [2] stood at 0.0606 h.
